# Target: Human immunodeficiency virus type 1 protease (Human immunodeficiency virus 1, UniProt Q72874)
# Assay: Inhibition of HIV1 protease
# How it was run: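 HIV-1 protease (SF-2-WTQ7K-Pr construct for the isolated inhibitors) at 20 µg/mL with 50 µM fluorogenic substrate Abz-Thr-Ile-Nle/Phe-(p-NO2)Gln-Arg-NH2, in 0.1 M MES, 0.2 M NaCl, pH 5.25, 5% (v/v) glycerol. Crude mixtures were screened at 5 µM as percent inhibition.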
row,Structure (SMILES),Ki
1,Cc1ccc(Cl)cc1N1CCN(Cc2nnn([C@@H](Cc3ccccc3)[C@H](Cc3ccccc3)NC(=O)OC3CCCC3)c2CO)CC1,8 nM
2,Cc1ccc(Cl)cc1N1CCN(Cc2nnn([C@@H](Cc3ccccc3)[C@H](Cc3ccccc3)NC(=O)OC3CCCC3)c2[C@H](C)O)CC1,21 nM
3,CC[C@@H](O)c1c(CN2CCN(c3cc(C)ccc3C)CC2)nnn1[C@@H](Cc1ccccc1)[C@H](Cc1ccccc1)NC(=O)OC1CCCC1,42 nM
4,Cc1ccc(C)c(N2CCN(Cc3nnn([C@@H](Cc4ccccc4)[C@H](Cc4ccccc4)NC(=O)OC4CCCC4)c3[Si](C)(C)C)CC2)c1,> 2500 nM
5,Cc1ccc(C)c(N2CCN(Cc3nnn([C@@H](Cc4ccccc4)[C@H](Cc4ccccc4)NC(=O)OC4CCCC4)c3[C@H](C)O)CC2)c1,10 nM
6,Cc1ccc(C)c(N2CCN(Cc3nnn([C@@H](Cc4ccccc4)[C@H](Cc4ccccc4)NC(=O)OC4CCCC4)c3CO)CC2)c1,14 nM
7,Cc1ccc(C)c(N2CCN(Cc3nnn([C@@H](Cc4ccccc4)[C@H](Cc4ccccc4)NC(=O)OC4CCCC4)c3[C@@H](C)O)CC2)c1,25 nM

# Target: Human immunodeficiency virus type 1 protease (Human immunodeficiency virus 1) (UniProt Q72874)
# Assay: Inhibition of HIV1 protease at 5 uM
# How it was run: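 Crude click-reaction DMSO mixtures (azide-alkyne, CuSO4 with copper turning, 1:1 tBuOH/H2O, 50 °C, 5 days) diluted to 5 µM in 0.1 M MES, 0.2 M NaCl, pH 5.25, 5% glycerol; HIV-1 protease 20 µg/mL plus fluorogenic substrate 50 µM added; fluorescence read directly in microplate; percent inhibition; TL-3 100 nM positive control.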
row,inhibition,Structure (SMILES)
1,30%,Cc1ccc(Cl)cc1N1CCN(Cc2cn([C@@H](Cc3ccccc3)[C@H](Cc3ccccc3)NC(=O)Nc3ccc(F)cc3)nn2)CC1
2,35%,O=C(N[C@@H](Cc1ccccc1)[C@H](Cc1ccccc1)n1cc(CN2CCN(C(=O)OCc3ccccc3)CC2)nn1)OC1CCCC1
3,12%,O=C(N[C@@H](Cc1ccccc1)[C@H](Cc1ccccc1)n1cc(CN2CCN(c3ccncc3)CC2)nn1)OC1CCCC1
4,76%,O=C(N[C@@H](Cc1ccccc1)[C@H](Cc1ccccc1)n1cc(CN2CCN(c3ccccc3Cl)CC2)nn1)OC1CCCC1
5,20%,O=C(N[C@@H](Cc1ccccc1)[C@H](Cc1ccccc1)n1cc(CN2CCC(O)(c3ccccc3)CC2)nn1)OC1CCCC1
6,28%,O=C(N[C@@H](Cc1ccccc1)[C@H](Cc1ccccc1)n1cc(CN2CCCC(c3ccccc3)C2)nn1)OC1CCCC1 (stereo not given in full)
7,25%,COC(=O)N[C@@H](Cc1ccccc1)[C@H](Cc1ccccc1)n1cc(CN2CCN(c3cc(Cl)ccc3C)CC2)nn1
8,23%,O=C(N[C@@H](Cc1ccccc1)[C@H](Cc1ccccc1)n1cc(CN2CCC(n3c(=O)[nH]c4ccccc43)CC2)nn1)OC1CCCC1
9,48%,O=C(N[C@@H](Cc1ccccc1)[C@H](Cc1ccccc1)n1cc(CN2CCN(c3ccc(C(F)(F)F)cc3)CC2)nn1)OC1CCCC1
10,25%,Cc1ccc(Cl)cc1N1CCN(Cc2cn([C@@H](Cc3ccccc3)[C@H](Cc3ccccc3)NC(=O)c3ccco3)nn2)CC1
11,34%,O=C(N[C@@H](Cc1ccccc1)[C@H](Cc1ccccc1)n1cc(CN2CCC(O)(c3cccc(C(F)(F)F)c3)CC2)nn1)OC1CCCC1
12,89%,O=C(N[C@@H](Cc1ccccc1)[C@H](Cc1ccccc1)n1cc(CN2CCN(c3cc(Cl)cc(Cl)c3)CC2)nn1)OC1CCCC1
13,41%,Cc1ccc(Cl)cc1N1CCN(Cc2cn([C@@H](Cc3ccccc3)[C@H](Cc3ccccc3)NC(=O)OCC3CCCO3)nn2)CC1 (stereo not given in full)
14,17%,Cc1ccc(Cl)cc1N1CCN(Cc2cn([C@@H](Cc3ccccc3)[C@H](Cc3ccccc3)NC(=O)C3CCCCC3)nn2)CC1
15,38%,COc1ccccc1N1CCN(Cc2cn([C@@H](Cc3ccccc3)[C@H](Cc3ccccc3)NC(=O)OC3CCCC3)nn2)CC1
16,36%,O=C(N[C@@H](Cc1ccccc1)[C@H](Cc1ccccc1)n1cc(CN2CCN(c3ccccn3)CC2)nn1)OC1CCCC1
17,28%,Cc1ccc(Cl)cc1N1CCN(Cc2cn([C@@H](Cc3ccccc3)[C@H](Cc3ccccc3)NC(=O)C3CCCC3)nn2)CC1
18,41%,CCOC(=O)N[C@@H](Cc1ccccc1)[C@H](Cc1ccccc1)n1cc(CN2CCN(c3cc(Cl)ccc3C)CC2)nn1
19,67%,O=C(N[C@@H](Cc1ccccc1)[C@H](Cc1ccccc1)n1cc(CN2CCC(c3ccccc3)CC2)nn1)OC1CCCC1
20,66%,Cc1ccc(Cl)cc1N1CCN(Cc2cn([C@@H](Cc3ccccc3)[C@H](Cc3ccccc3)NC(=O)OC3CCCCC3)nn2)CC1
21,29%,O=C(N[C@@H](Cc1ccccc1)[C@H](Cc1ccccc1)n1cc(CN2CCN(Cc3ccc4c(c3)OCO4)CC2)nn1)OC1CCCC1
22,76%,Cc1ccc(Cl)cc1N1CCN(Cc2cn([C@@H](Cc3ccccc3)[C@H](Cc3ccccc3)NC(=O)OCC3CCCC3)nn2)CC1
23,55%,Cc1cccc(N2CCN(Cc3cn([C@@H](Cc4ccccc4)[C@H](Cc4ccccc4)NC(=O)OC4CCCC4)nn3)CC2C)c1 (stereo not given in full)
24,75%,Cc1ccc(Cl)cc1N1CCN(Cc2cn([C@@H](Cc3ccccc3)[C@H](Cc3ccccc3)NC(=O)OCC3CCC3)nn2)CC1
25,29%,Cc1ccc(Cl)cc1N1CCN(Cc2cn([C@@H](Cc3ccccc3)[C@H](Cc3ccccc3)NC(=O)OCc3ccccc3)nn2)CC1
26,85%,O=C(N[C@@H](Cc1ccccc1)[C@H](Cc1ccccc1)n1cc(CN2CCN(c3cccc(O)c3)CC2)nn1)OC1CCCC1
27,73%,Cc1ccc(Cl)cc1N1CCN(Cc2cn([C@@H](Cc3ccccc3)[C@H](Cc3ccccc3)NC(=O)OCC(C)C)nn2)CC1
28,22%,O=C(N[C@@H](Cc1ccccc1)[C@H](Cc1ccccc1)n1cc(CN2CCN(C3CCCCC3)CC2)nn1)OC1CCCC1

row,inhibition,Structure (SMILES)
1,48%,O=C(N[C@@H](Cc1ccccc1)[C@H](Cc1ccccc1)n1cc(CN2CCC(O)(c3ccc(Cl)c(C(F)(F)F)c3)CC2)nn1)OC1CCCC1
2,87%,Cc1cccc(N2CCN(Cc3cn([C@@H](Cc4ccccc4)[C@H](Cc4ccccc4)NC(=O)OC4CCCC4)nn3)CC2)c1
3,26%,O=C(N[C@@H](Cc1ccccc1)[C@H](Cc1ccccc1)n1cc(CN2CCC(O)(c3ccc(Cl)cc3)CC2)nn1)OC1CCCC1
4,31%,Cc1ccc(Cl)cc1N1CCN(Cc2cn([C@@H](Cc3ccccc3)[C@H](Cc3ccccc3)NC(=O)Oc3ccccc3)nn2)CC1
5,69%,Cc1ccc(Cl)cc1N1CCN(Cc2cn([C@@H](Cc3ccccc3)[C@H](Cc3ccccc3)NC(=O)OCC3CC3)nn2)CC1
6,85%,Cc1ccc(Cl)cc1N1CCN(Cc2cn([C@@H](Cc3ccccc3)[C@H](Cc3ccccc3)NC(=O)O[C@H]3CCOC3)nn2)CC1
7,26%,CCN1CCN(Cc2cn([C@@H](Cc3ccccc3)[C@H](Cc3ccccc3)NC(=O)OC3CCCC3)nn2)CC1
8,82%,O=C(N[C@@H](Cc1ccccc1)[C@H](Cc1ccccc1)n1cc(CN2CCN(c3ccccc3)CC2)nn1)OC1CCCC1
9,64%,O=C(N[C@@H](Cc1ccccc1)[C@H](Cc1ccccc1)n1cc(CN2CCN(c3ccc(F)cc3)CC2)nn1)OC1CCCC1
10,14%,O=C(N[C@@H](Cc1ccccc1)[C@H](Cc1ccccc1)n1cc(CN2CCN(c3cnccn3)CC2)nn1)OC1CCCC1
11,93%,O=C(N[C@@H](Cc1ccccc1)[C@H](Cc1ccccc1)n1cc(CN2CCN(c3cccc(Cl)c3)CC2)nn1)OC1CCCC1
12,58%,O=C(N[C@@H](Cc1ccccc1)[C@H](Cc1ccccc1)n1cc(CN2CC=C(c3ccc(Cl)cc3)CC2)nn1)OC1CCCC1
13,81%,O=C(N[C@@H](Cc1ccccc1)[C@H](Cc1ccccc1)n1cc(CN2CCN(c3ccc(F)cc3F)CC2)nn1)OC1CCCC1
14,63%,Cc1ccc(Cl)cc1N1CCN(Cc2cn([C@@H](Cc3ccccc3)[C@H](Cc3ccccc3)NC(=O)OC3CCCCCC3)nn2)CC1
15,77%,O=C(N[C@@H](Cc1ccccc1)[C@H](Cc1ccccc1)n1cc(CN2CCN(c3ccc(Cl)cc3)CC2)nn1)OC1CCCC1
16,70%,O=C(N[C@@H](Cc1ccccc1)[C@H](Cc1ccccc1)n1cc(CN2CCC(Cc3ccccc3)CC2)nn1)OC1CCCC1
17,25%,O=C(N[C@@H](Cc1ccccc1)[C@H](Cc1ccccc1)n1cc(CN2CCN(c3ncccn3)CC2)nn1)OC1CCCC1
18,15%,Cc1ccc(Cl)cc1N1CCN(Cc2cn([C@@H](Cc3ccccc3)[C@H](Cc3ccccc3)NC(=O)NC3CCCCC3)nn2)CC1
19,86%,O=C(N[C@@H](Cc1ccccc1)[C@H](Cc1ccccc1)n1cc(CN2CCN(c3ccc(Cl)c(Cl)c3)CC2)nn1)OC1CCCC1
20,75%,Cc1ccc(Cl)cc1N1CCN(Cc2cn([C@@H](Cc3ccccc3)[C@H](Cc3ccccc3)NC(=O)OC3CCC3)nn2)CC1
21,27%,CCOC(=O)N1CCN(Cc2cn([C@@H](Cc3ccccc3)[C@H](Cc3ccccc3)NC(=O)OC3CCCC3)nn2)CC1
22,86%,Cc1c(Cl)cccc1N1CCN(Cc2cn([C@@H](Cc3ccccc3)[C@H](Cc3ccccc3)NC(=O)OC3CCCC3)nn2)CC1
23,19%,Cc1ccc(Cl)cc1N1CCN(Cc2cn([C@@H](Cc3ccccc3)[C@H](Cc3ccccc3)NC(=O)NC(C)C)nn2)CC1
24,51%,CC(C)(C)OC(=O)N1CCN(Cc2cn([C@@H](Cc3ccccc3)[C@H](Cc3ccccc3)NC(=O)OC3CCCC3)nn2)CC1
25,53%,Cc1ccc(Cl)cc1N1CCN(Cc2cn([C@@H](Cc3ccccc3)[C@H](Cc3ccccc3)NC(=O)OCC3CCCCC3)nn2)CC1
26,80%,Cc1ccccc1N1CCN(Cc2cn([C@@H](Cc3ccccc3)[C@H](Cc3ccccc3)NC(=O)OC3CCCC3)nn2)CC1
27,19%,Cc1ccc(Cl)cc1N1CCN(Cc2cn([C@@H](Cc3ccccc3)[C@H](Cc3ccccc3)NC(=O)NC3CCCC3)nn2)CC1

row,Structure (SMILES),inhibition
1,O=C(N[C@@H](Cc1ccccc1)[C@H](Cc1ccccc1)n1cc(CN2CCC3(CC2)C(=O)NCN3c2ccccc2)nn1)OC1CCCC1,17%
2,"O=C(N[C@@H](Cc1ccccc1)[C@H](Cc1ccccc1)n1cc(CN2CCN(c3cccc(C(F)(F)F)c3)CC2)nn1)OC1CCCC1 (stereo in doubt; (S,S)-11s)",86%
3,"O=C(N[C@@H](Cc1ccccc1)[C@H](Cc1ccccc1)n1cc(CN2CCN(c3cccc(C(F)(F)F)c3)CC2)nn1)OC1CCCC1 (stereo in doubt; (S,S)-7d)",87%

# — ChEMBL document CHEMBL1138217, “Rapid discovery and structure-activity profiling of novel inhibitors of human immunodeficiency virus type 1 protease enabled by the copper(I)-catalyzed synthesis of 1,2,3-triazoles and their further functionalization” (J Med Chem, 2006)
